Key:
[1] = test system: Mus musculus; test: AUC (0 to infinity) in BALB/C mouse plasma at 2 mg/kg, po administered as single dose by LC-MS/MS analysis; assay type: ADME, organism-based; design: dose 2 mg/kg, route oral, time infinity; conditions: in vivo
[2] = Cmax in BALB/C mouse liver at 14.5 mg/kg, po administered as single dose by LC-MS/MS analysis; assay type: ADME, organism-based; design: dose 14.5 mg/kg, route oral
Outline: (§1)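 Male BALB/C mice given single doses of 1 mg/kg iv (5% DMSO, 40% PEG400, 55% saline), or 2 or 14.5 mg/kg po (1% RC-591 in water). Blood taken at set times into sodium heparin and plasma separated at 4 °C; livers from po groups taken right after bleeding, rinsed and blotted. Plasma and liver levels measured by LC–MS/MS.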

[3] = AUC (0 to t) in BALB/C mouse plasma at 14.5 mg/kg, po administered as single dose by LC-MS/MS analysis; assay type: ADME, organism-based; conditions: in vivo
[4] = AUC (0 to t) in BALB/C mouse liver at 14.5 mg/kg, po administered as single dose by LC-MS/MS analysis; assay type: ADME, organism-based; conditions: in vivo
[5] = Dissociation constant, pKa of the compound; assay type: physicochemical
[6] = Oral bioavailability in cynomolgus monkey; assay type: ADME, organism-based, Macaca fascicularis; conditions: in vivo
[7] = Cmax in BALB/C mouse plasma at 14.5 mg/kg, po administered as single dose by LC-MS/MS analysis; assay type: ADME, organism-based; design: dose 14.5 mg/kg, route oral; outline: as §1
[8] = Ratio of AUC (0 to t) in BALB/C mouse liver to plasma at 14.5 mg/kg, po administered as single dose by LC-MS/MS analysis; assay type: ADME, organism-based; conditions: read-out: Ratio AUC
[9] = test system: Mus musculus; test: AUC (0 to infinity) in BALB/C mouse plasma at 1 mg/kg, iv administered as single dose by LC-MS/MS analysis; assay type: ADME, organism-based; design: dose 1 mg/kg, route intravenous, time infinity; conditions: in vivo
[10] = Lipophilicity, log D of the compound; assay type: physicochemical; conditions: octanol/water
[11] = Volume of distribution at steady state in BALB/C mouse at 1 mg/kg, iv by LC-MS/MS analysis; assay type: ADME, organism-based; conditions: in vivo, read-out: Vdss; outline: as §1
[12] = Cmax in BALB/C mouse plasma at 1 mg/kg, iv administered as single dose by LC-MS/MS analysis; assay type: ADME, organism-based; design: dose 1 mg/kg, route intravenous; outline: as §1
[13] = Oral bioavailability in BALB/C mouse at 2 mg/kg administered as single dose by LC-MS/MS analysis; assay type: ADME, organism-based; conditions: in vivo; outline: as §1
[14] = Cmax in BALB/C mouse plasma at 2 mg/kg, po administered as single dose by LC-MS/MS analysis; assay type: ADME, organism-based; design: dose 2 mg/kg, route oral; outline: as §1
[15] = Apparent permeability across apical to basolateral side in human Caco2 cells at 10 uM after 1 hr; assay type: ADME, cell-based; conditions: Caco-2
Outline: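 Caco-2 monolayers; 10 µM compound in pH 7.4 HBSS added to apical side (A→B) or basolateral side (B→A), receiver holding pH 7.4 HBSS with 1% DMSO. Incubated 1 h at 37 °C, 5% CO2, 95% humidity. Drug amounts on both sides measured and permeability calculated for each direction.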

COCCCOc1cc2c(cc1OC)-c1cc(=O)c(C(=O)O)cn1[C@H](C(C)C)C2
AUC [1]: 490 ng·mL·h | Cmax [2]: 11000 ng/mL | AUCt [3]: 4366 ng·mL·h | AUCt [4]: 17265 ng·mL·h | pKa [5]: 5.79 | bioavailability [6]: 57% | Cmax [7]: 2040 ng/mL | Kp [8]: 4 | AUC [9]: 398 ng·mL·h | logD [10]: 1.28 | Vd [11]: 2.07 L/kg | Cmax [12]: 466 ng/mL | bioavailability [13]: 62% | Cmax [14]: 322 ng/mL | Papp A→B at 1 h, 10 µM [15]: 12.8 ×10⁻⁶ cm/s
